In ChEMBL document CHEMBL2346560, “Structure and function of a potent lipopolysaccharide-binding antimicrobial and anti-inflammatory peptide” (J Med Chem, 2013):
Values after ≈ are worked out from the molar mass of the structure shown. Active and inactive are the calls of the source. The calls are words filed in the database; no cut-off is given here. Bridge positions count the residues as written; N and C are the ends. Peptide text beside a SMILES is read from it.

What was measured:
Escherichia coli [1] = assay: Bactericidal activity against Escherichia coli ATCC 25922 at MIC after 20 mins by colony counting assay (reference value: 79.3 CFU); type: functional
Candida albicans [2] = assay: Antifungal activity against Candida albicans ATCC 2002 treated with CaCl2 after 16 hrs by broth dilution method; type: functional; conditions: ATCC 2002, 16 h
How it was run: (§1)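 Salt sensitivity of the MIC. Peptide was tested in water, NaCl, CaCl2, MgCl2 or PBS (Na2HPO4-NaH2PO4, pH 7.4), with every salt at 150 mM. Values are means of three independent experiments, each run in duplicate.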

RAW264.7 [3] = assay: Antiinflammatory activity in mouse RAW264.7 cells assessed as inhibition of LPS-induced TLR4 expression preincubated for 1 hr prior to LPS-challenge measured after 3 hrs by Western blotting analysis; type: functional, cell-based
How it was run: (§2)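 RAW 264.7 cells (1 × 10^6/well) were serum-starved in RPMI-1640 for 16 h. They were pretreated with peptide (0, 5, 10, 20 µg/mL) for 1 h, then given LPS (E. coli 055:B5, 0 or 100 ng/mL) for 3 h. Cells were washed in ice-cold PBS, and cytoplasmic or nuclear fractions were blotted for TLR4, JNK, NF-κB p65 and β-actin. Control was LPS alone.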

RAW264.7 [4] = assay: Antiinflammatory activity in mouse RAW264.7 cells assessed as inhibition of LPS-induced MCP1 production after 24 hrs by ELISA; type: functional, cell-based
How it was run: (§3)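 RAW 264.7 cells (2 × 10^5) were plated and allowed to adhere. They were given peptide (2.5, 5, 10, 20 µg/mL) with or without LPS (E. coli 055:B5, 20 ng/mL) for 24 h. Supernatant TNF-α, IL-6 and MCP-1 were measured by ELISA at A450. Controls were LPS alone and untreated cells. Mean ± SEM of three separate experiments.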

Escherichia coli [5] = assay: Bactericidal activity against Escherichia coli ATCC 25922 at MIC after 5 mins by colony counting assay (reference value: 47.7 CFU); type: functional
Escherichia coli [6] = assay: Bactericidal activity against Escherichia coli ATCC 25922 at 10 times MIC after 40 mins by colony counting assay (reference value: 131.7 CFU); type: functional
Escherichia coli [7] = assay: Bactericidal activity against Escherichia coli ATCC 25922 at 10 times MIC after 5 mins by colony counting assay (reference value: 47.7 CFU); type: functional
RAW264.7 [8] = assay: Antiinflammatory activity in mouse RAW264.7 cells assessed as inhibition of LPS-induced MCP1 production at 20 ug/mL after 24 hrs by ELISA relative to control; type: functional; conditions: RAW264.7, 24 h; how it was run: as §3
Bacillus subtilis [9] = assay: Antibacterial activity against Bacillus subtilis 6633 treated with MgCl2 after 16 hrs by broth dilution method; type: functional; conditions: Bacillus subtilis, 6633, 16 h; how it was run: as §1
Staphylococcus aureus [10] = assay: Antibacterial activity against ampicillin, benzylpencillin-resistant Staphylococcus aureus 08A865 after 16 hrs by broth dilution method; type: functional; conditions: 08A865, 16 h
How it was run: (§4)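 MIC read-out, reported in µg/mL with µM equivalents. Each value is the mean of three independent experiments, each run in duplicate.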

[11] = Toxicity in human RBC assessed as induction of hemolysis at 25 ug/mL after 30 mins relative to control; type: cell-based, Erythrocyte; conditions: red blood cells (RBC), read-out: Activity
How it was run: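 Human red blood cells incubated with peptide. Hemoglobin release read as absorbance at 540 nm and expressed against 1% Triton X-100 as positive control.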

Escherichia coli [12] = assay: Bactericidal activity against Escherichia coli ATCC 25922 at 10 times MIC after 120 mins by colony counting assay (reference value: 1868.3 CFU); type: functional
RAW264.7 [13] = assay: Antiinflammatory activity in mouse RAW264.7 cells assessed as inhibition of LPS-induced NO production at 2.5 ug/mL after 24 hrs by spectrophotometric analysis relative to control; type: functional; conditions: RAW264.7, 24 h
How it was run: (§5)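 RAW 264.7 cells (1 × 10^7) in RPMI-1640 with 10% FBS and penicillin/streptomycin were treated with peptide (2.5, 5, 10, 20 µg/mL) with or without LPS (E. coli 055:B5, 100 ng/mL) for 24 h. Medium nitrite was measured with Griess reagent at A540 against a NaNO2 standard curve. Control was LPS alone. Mean ± SEM of three separate experiments.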

Escherichia coli [14] = assay: Antibacterial activity against Escherichia coli 08A852 assessed as plasma membrane rupture after 30 mins by scanning electron microscopic analysis; type: functional, organism-based
How it was run: (§6)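 E. coli (about 2 × 10^7 CFU/mL) was exposed to peptide at 1 × MIC, 37 °C, 30 min, beside an untreated control. Cells were pelleted, fixed in 2.5% buffered glutaraldehyde (4 °C, 2 h), post-fixed in 1% osmium tetroxide (2 h), dehydrated through graded ethanol, frozen in tert-butyl alcohol and vacuum-dried, then imaged by SEM.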

Bacillus subtilis [15] = assay: Antibacterial activity against Bacillus subtilis 6633 treated with CaCl2 after 16 hrs by broth dilution method; type: functional; conditions: Bacillus subtilis, 6633, 16 h; how it was run: as §1
Escherichia coli [16] = assay: Bactericidal activity against Escherichia coli ATCC 25922 at MIC after 60 mins by colony counting assay (reference value: 296 CFU); type: functional
Escherichia coli [17] = assay: Antibacterial activity against Escherichia coli ATCC 25922 treated with NaCl after 16 hrs by broth dilution method; type: functional; conditions: ATCC 25922, 16 h; how it was run: as §1
Escherichia coli [18] = assay: Antibacterial activity against Escherichia coli ATCC 25922 treated with CaCl2 after 16 hrs by broth dilution method; type: functional; conditions: ATCC 25922, 16 h; how it was run: as §1
Escherichia coli [19] = assay: Antibacterial activity against Escherichia coli ATCC 25922 treated with MgCl2 after 16 hrs by broth dilution method; type: functional; conditions: ATCC 25922, 16 h; how it was run: as §1
Escherichia coli [20] = assay: Antibacterial activity against Escherichia coli 08A852 assessed as cell swelling after 30 mins by scanning electron microscopic analysis; type: functional, organism-based; how it was run: as §6
RAW264.7 [21] = assay: Antiinflammatory activity in mouse RAW264.7 cells assessed as inhibition of LPS-induced TNF alpha production after 24 hrs by ELISA; type: functional, cell-based; how it was run: as §3
RAW264.7 [22] = assay: Antiinflammatory activity in mouse RAW264.7 cells assessed as inhibition of LPS-induced NFkappaB translocation from cytoplasm to nucleus at 20 ug/mL preincubated for 1 hr prior to LPS-challenge measured after 3 hrs by Western blotting analysis relative to LPS-treated control; type: functional; how it was run: as §2
Candida albicans [23] = assay: Antifungal activity against ampicillin, benzylpencillin-resistant Candida albicans 08022821 after 16 hrs by broth dilution method; type: functional; conditions: Candida albicans, 08022821, 16 h; how it was run: as §4
Escherichia coli [24] = assay: Bactericidal activity against Escherichia coli ATCC 25922 at 5 times MIC after 20 mins by colony counting assay (reference value: 79.3 CFU); type: functional
Candida albicans [25] = assay: Antifungal activity against Candida albicans ATCC 2002 treated with PBS after 16 hrs by broth dilution method; type: functional; conditions: ATCC 2002, 16 h; how it was run: as §1
RAW264.7 [26] = assay: Antiinflammatory activity in mouse RAW264.7 cells assessed as inhibition of LPS-induced NO production at 5 ug/mL after 24 hrs by spectrophotometric analysis relative to control; type: functional; conditions: RAW264.7, 24 h; how it was run: as §5
Staphylococcus aureus [27] = assay: Antibacterial activity against Staphylococcus aureus ATCC 2592 after 16 hrs by broth dilution method; type: functional; conditions: ATCC 2592, 16 h; how it was run: as §4
RAW264.7 [28] = assay: Antiinflammatory activity in mouse RAW264.7 cells assessed as inhibition of LPS-induced TLR4 expression at 20 ug/mL preincubated for 1 hr prior to LPS-challenge measured after 3 hrs by Western blotting analysis relative to LPS-treated control; type: functional; how it was run: as §2
Escherichia coli [29] = assay: Bactericidal activity against Escherichia coli ATCC 25922 at MIC after 40 mins by colony counting assay (reference value: 131.7 CFU); type: functional

CC[C@H](C)[C@H](NC(=O)[C@H](Cc1cnc[nH]1)NC(=O)[C@H](CO)NC(=O)[C@@H](NC(=O)[C@@H](NC(=O)[C@@H](NC(=O)[C@@H](NC(=O)[C@H](CCCNC(=N)N)NC(=O)[C@H](CC(C)C)NC(=O)[C@H](CCCCN)NC(=O)[C@H](CCC(=O)O)NC(=O)[C@H](CCCCN)NC(=O)[C@H](CC(C)C)NC(=O)[C@H](CCCCN)NC(=O)[C@@H]1CSSC[C@H](NC(=O)[C@H](CCCCN)NC(=O)[C@@H](N)CCCNC(=N)N)C(=O)N[C@@H](CC(N)=O)C(=O)N[C@@H](Cc2ccccc2)C(=O)N[C@@H](CC(C)C)C(=O)N1)[C@@H](C)O)C(C)C)[C@@H](C)CC)[C@@H](C)O)C(=O)N[C@@H](CC(=O)O)C(=O)N[C@@H](CCCCN)C(=O)N[C@H](C(=O)N[C@@H](CC(C)C)C(=O)N[C@@H](CCCNC(=N)N)C(=O)N1CCC[C@H]1C(=O)N[C@@H](CCC(N)=O)C(=O)NCC(=O)O)C(C)C (H-RKCNFLCKLKEKLRTVITSHIDKVLRPQG-OH; disulfide 3-7)
CFU (Escherichia coli [1]): 11.3
MIC (Candida albicans [2]): 2.35 µg/mL (≈ 0.686 µM)
inhibition (RAW264.7 [3]): Dose-dependent effect
inhibition (RAW264.7 [4]): Dose-dependent effect
CFU (Escherichia coli [5]): 37.3
CFU (Escherichia coli [6]): 0
CFU (Escherichia coli [7]): 11.3
inhibition at 20 µg/mL (RAW264.7 [8]): 68%
MIC (Bacillus subtilis [9]): 75 µg/mL (≈ 21.9 µM)
MIC (Staphylococcus aureus [10]): 2.74 µM (≈ 9.38 µg/mL)
hemolysis at 0.5 h, 25 ug/mL [11]: 3.5%
CFU (Escherichia coli [12]): 0
inhibition at 2.5 µg/mL (RAW264.7 [13]): 17%
Activity (Escherichia coli [14]): Active
MIC (Bacillus subtilis [15]): 75 µg/mL (≈ 21.9 µM)
CFU (Escherichia coli [16]): 0
MIC (Escherichia coli [17]): 2.35 µg/mL (≈ 0.686 µM)
MIC (Escherichia coli [18]): 2.35 µg/mL (≈ 0.686 µM)
MIC (Escherichia coli [19]): 2.35 µg/mL (≈ 0.686 µM)
Activity (Escherichia coli [20]): Active
inhibition (RAW264.7 [21]): Dose-dependent effect
inhibition at 20 µg/mL (RAW264.7 [22]): 74%
MIC (Candida albicans [23]): 2.74 µM (≈ 9.38 µg/mL)
CFU (Escherichia coli [24]): 0
MIC (Candida albicans [25]): 2.35 µg/mL (≈ 0.686 µM)
inhibition at 5 µg/mL (RAW264.7 [26]): 30%
MIC (Staphylococcus aureus [27]): 2.74 µM (≈ 9.38 µg/mL)
inhibition at 20 µg/mL (RAW264.7 [28]): 85%
CFU (Escherichia coli [29]): 0
